Activity calls are given as the source filed them. The calls are words filed in the database; no cut-off is given here.
Key:
HCT-116 [1] = assay: Cytotoxicity against human HCT116 cells after 72 hrs by MTT assay; assay type: functional, cell-based; conditions: HCT-116, 72 h
[2] = Solubility of the compound at 20 uM
HCT-116 [3] = assay: Inhibition of mitosis in human HCT116 cells assessed as appearance of normal bipolar spindle at 10 uM after 24 hrs by immunofluorescence assay; assay type: functional; design: scale not given: the % may be the effect or the level left
In short: (§1)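 Cells treated 24 h on chamber slides, fixed in ice-cold methanol, blocked with 1% goat serum, stained with mouse anti-β-tubulin (1:50) then FITC anti-mouse, DAPI counterstained; 100 mitotic cells per treatment scored at 100× oil for spindle type (normal bipolar, bipolar with lagging chromosomes, tri/multipolar, monopolar). Mean ± SD of two experiments.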

[4] = Inhibition of tubulin polymerization after 1 hr
In short: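 Cell-free assay: >97% pure tubulin in G-PEM buffer (80 mM PIPES, 2 mM MgCl2, 0.5 mM EGTA, 1 mM GTP, pH 6.9) plus 5% glycerol, with vehicle, compound (10, 20, 50 µM) or 3 µM paclitaxel, in pre-warmed plate at 37 °C; absorbance at 340 nm read every minute for 1 h. Repeated twice.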

HCT-116 [5] = assay: Induction of apoptosis in human HCT116 cells assessed as effect on apoptotic index at 20 uM after 72 hrs by DNA laddering assay; assay type: functional
In short: (§2)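 Floating and trypsin-detached adherent cells pooled, cytospun, fixed and TUNEL-labelled; apoptotic index scored among 500 nuclei, three experiments. In parallel, DNA extracted (proteinase K/SDS overnight 56 °C, phenol/chloroform, RNase A) and run on 1.8% agarose/ethidium bromide gel in 0.5× TBE for laddering. Controls received 0.2% DMSO; 24, 48, 72 h treatments.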

HCT-116 [6] = assay: Cell cycle arrest in human HCT116 cells assessed as accumulation at G2/M phase after 24 hrs by propidium iodide staining-based flow cytometry; assay type: functional
In short: (§3)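 Subconfluent cultures exposed continuously to compound; floating and trypsinized adherent cells pooled, PBS-washed, fixed in ice-cold 70% ethanol 30 min, RNase (100 µg/mL) treated, stained with propidium iodide, DNA content measured by flow cytometry to give G1, S, G2/M, apoptotic (sub-G1) and polyploid fractions. Experiments repeated at least twice.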

PC-3 = assay: Cytotoxicity against human PC3 cells after 72 hrs by MTT assay; assay type: functional, cell-based; conditions: PC-3, 72 h
In short: (§4)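 Cells seeded at 2 × 10³ per well, 24 h later exposed continuously 72 h to varying concentrations; then 0.5 mg/mL MTT in phenol red-free DMEM 3 h at 37 °C, formazan dissolved in 2-propanol/HCl, OD 570 nm. Viability relative to DMSO vehicle; IC50 = concentration reducing viability by 50%; triplicate wells, at least three independent experiments, mean ± SD.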

HCT-116 [7] = assay: Inhibition of mitosis in human HCT116 cells assessed as appearance of bipolar spindle with large mass of lagging chromosomes at spindle poles at 10 uM after 24 hrs by immunofluorescence assay; assay type: functional; design: scale not given: the % may be the effect or the level left; in short: as §1
HCT-116 [8] = assay: Inhibition of mitosis in human HCT116 cells assessed as appearance of bipolar spindle with large mass of lagging chromosomes at spindle poles at 5 uM after 24 hrs by immunofluorescence assay; assay type: functional; design: scale not given: the % may be the effect or the level left; in short: as §1
AGS [9] = assay: Cell cycle arrest in human AGS cells assessed as accumulation at G2/M phase at 20 uM after 24 hrs by propidium iodide staining-based flow cytometry; assay type: functional; in short: as §3
T98G = assay: Cytotoxicity against human T98G cells after 72 hrs by SRB assay; assay type: functional, cell-based
In short: (§5)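 Cells plated at 2 × 10³ per well 24 h before continuous 72 h exposure to a concentration series; fixed with cold 50% TCA 1 h at 4 °C, stained with 0.4% sulforhodamine B in 1% acetic acid 30 min, bound dye extracted in 10 mM Tris base, OD 540 nm. Viability as % of DMSO control; IC50 = concentration reducing viability 50%; triplicates, ≥3 experiments.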

HCT-116 [10] = assay: Induction of apoptosis in human HCT116 cells assessed as appearance of hypodiploid nucleus at 20 uM after 72 hrs by TUNEL assay; assay type: functional, cell-based; in short: as §2
HCT-116 [11] = assay: Inhibition of mitosis in human HCT116 cells assessed as appearance of tripolar and multipolar spindle at 20 uM after 24 hrs by immunofluorescence assay; assay type: functional; design: scale not given: the % may be the effect or the level left; in short: as §1
HCT-116 [12] = assay: Cytotoxicity against human HCT116 cells harboring p53 protein after 72 hrs by MTT assay; assay type: functional, cell-based; conditions: HCT-116, 72 h; in short: as §4
HCT-116 [13] = assay: Inhibition of mitosis in human HCT116 cells assessed as appearance of monopolar spindle at 5 uM after 24 hrs by immunofluorescence assay; assay type: functional; design: scale not given: the % may be the effect or the level left; in short: as §1
HCT-116 [14] = assay: Inhibition of mitosis in human HCT116 cells assessed as appearance of tripolar and multipolar spindle at 10 uM after 24 hrs by immunofluorescence assay; assay type: functional; design: scale not given: the % may be the effect or the level left; in short: as §1
LNCaP = assay: Cytotoxicity against human LNCAP cells after 72 hrs by SRB assay; assay type: functional, cell-based; in short: as §5
HCT-116 [15] = assay: Inhibition of mitosis in human HCT116 cells assessed as appearance of normal bipolar spindle at 20 uM after 24 hrs by immunofluorescence assay; assay type: functional; design: scale not given: the % may be the effect or the level left; in short: as §1
A549 [16] = assay: Cytotoxicity against human A549 cells after 72 hrs by SRB assay; assay type: functional, cell-based; conditions: A549, 72 h; in short: as §5
HCT-116 [17] = assay: Inhibition of mitosis in human HCT116 cells assessed as appearance of bipolar spindle with large mass of lagging chromosomes at spindle poles at 20 uM after 24 hrs by immunofluorescence assay; assay type: functional; design: scale not given: the % may be the effect or the level left; in short: as §1
HCT-116 [18] = assay: Induction of apoptosis in human HCT116 cells harboring p53 protein assessed as effect on apoptotic index at 20 uM after 72 hrs by DNA laddering assay; assay type: functional; in short: as §2
A549 [19] = assay: Cell cycle arrest in human A549 cells assessed as accumulation at G2/M phase at 20 uM after 24 hrs by propidium iodide staining-based flow cytometry; assay type: functional; in short: as §3
HCT-116 [20] = assay: Inhibition of mitosis in human HCT116 cells assessed as appearance of tripolar and multipolar spindle at 5 uM after 24 hrs by immunofluorescence assay; assay type: functional; design: scale not given: the % may be the effect or the level left; in short: as §1
HT-29 = assay: Cytotoxicity against human HT-29 cells after 72 hrs by SRB assay; assay type: functional, cell-based; conditions: HT-29, 72 h; in short: as §5
MCF7 = assay: Cytotoxicity against human MCF7 cells after 72 hrs by SRB assay; assay type: functional, cell-based; conditions: MCF7, 72 h; in short: as §5
DU-145 [21] = assay: Cytotoxicity against human DU145 cells after 72 hrs by MTT assay; assay type: functional, cell-based; conditions: DU-145, 72 h; in short: as §4
LoVo = assay: Cytotoxicity against human LoVo cells after 72 hrs by MTT assay; assay type: functional, cell-based; in short: as §4
HCT-116 [22] = assay: Induction of apoptosis in p53-deficient human HCT116 cells assessed as effect on apoptotic index at 20 uM after 72 hrs by DNA laddering assay; assay type: functional; in short: as §2
HCT-116 [23] = assay: Cytotoxicity against p53-deficient human HCT116 cells after 72 hrs by MTT assay; assay type: functional, cell-based; conditions: HCT-116, 72 h; in short: as §4
HCT-116 [24] = assay: Induction of senescence in human HCT116 cells assessed as beta galactosidase activity at 20 uM
HCT-116 [25] = assay: Inhibition of mitosis in human HCT116 cells assessed as appearance of monopolar spindle at 20 uM after 24 hrs by immunofluorescence assay; assay type: functional; design: scale not given: the % may be the effect or the level left; in short: as §1
SK-BR-3 = assay: Cytotoxicity against human SKBR3 cells after 72 hrs by SRB assay; assay type: functional, cell-based; conditions: SK-BR-3, 72 h; in short: as §5
HCT-116 [26] = assay: Inhibition of mitosis in human HCT116 cells assessed as appearance of monopolar spindle at 10 uM after 24 hrs by immunofluorescence assay; assay type: functional; design: scale not given: the % may be the effect or the level left; in short: as §1
DU-145 [27] = assay: Cell cycle arrest in human DU145 cells assessed as accumulation at G2/M phase at 20 uM after 24 hrs by propidium iodide staining-based flow cytometry; assay type: functional; in short: as §3
HCT-116 [28] = assay: Induction of apoptosis in human HCT116 cells assessed as appearance of hypodiploid nucleus at 5 to 20 uM after 48 hrs by flow cytometry; assay type: functional, cell-based; in short: as §3
AGS [29] = assay: Cytotoxicity against human AGS cells after 72 hrs by MTT assay; assay type: functional, cell-based; in short: as §4
Caco-2 = assay: Cytotoxicity against human Caco2 cells after 72 hrs by MTT assay; assay type: functional, cell-based; conditions: Caco-2, 72 h; in short: as §4
HCT-116 [30] = assay: Inhibition of mitosis in human HCT116 cells assessed as mitotic index at 20 uM after 24 hrs by fluorescence assay; assay type: functional
In short: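 Cells treated 24 h, collected as for cell cycle analysis, cytospun, fixed in cold methanol, stained with 3 µM DAPI; mitotic cells counted among 1000 cells under 40× objective. Mean ± SD from three independent experiments.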

HCT-116 [31] = assay: Inhibition of mitosis in human HCT116 cells assessed as appearance of normal bipolar spindle at 5 uM after 24 hrs by immunofluorescence assay; assay type: functional; design: scale not given: the % may be the effect or the level left; in short: as §1
HCT-116 [32] = assay: Induction of apoptosis in human HCT116 cells assessed as appearance of tetraploid nucleus at 5 to 20 uM after 48 hrs by flow cytometry; assay type: functional, cell-based; in short: as §3
HCT-116 [33] = assay: Cell cycle arrest in human HCT116 cells assessed as accumulation at G2/M phase at 5 to 20 uM after 24 hrs by propidium iodide staining-based flow cytometry; assay type: functional; in short: as §3

## O=c1c(-c2ccc(O)cc2)coc2cc(OCCO)cc(O)c12
HCT-116 [1]
  IC50: 25 µM

## CC(=O)OC[C@H]1O[C@@H](O[C@H]2C=C[C@@H](OCCOc3cc(O)c4c(=O)c(-c5ccc(O)cc5)coc4c3)O[C@@H]2COC(C)=O)[C@H](OC(C)=O)[C@@H](OC(C)=O)[C@H]1OC(C)=O
[2]
  solubility: Insoluble
HCT-116 [1]
  IC50: > 20 µM

## CC(=O)O[C@@H]1C=C[C@H](OCCCOc2cc(O)c3c(=O)c(-c4ccc(O)cc4)coc3c2)O[C@H]1C
HCT-116 [3]
  Activity: 44%
[4]
  inhibition: Dose-dependent effect
HCT-116 [5]
  Activity: 12%
HCT-116 [6]
  Activity: Dose-dependent effect
PC-3
  IC50: 10.7 µM
HCT-116 [7]
  Activity: 38%
HCT-116 [8]
  Activity: 14%
AGS [9]
  Activity: 39.7%
T98G
  IC50: 16.7 µM
HCT-116 [10]
  Activity: Active
HCT-116 [11]
  Activity: 42%
HCT-116 [12]
  IC50: 4.76 µM
HCT-116 [13]
  Activity: 0%
HCT-116 [14]
  Activity: 15%
HCT-116 [1]
  IC50: 4.76 µM
LNCaP
  IC50: 18 µM
HCT-116 [15]
  Activity: 16%
A549 [16]
  IC50: 14.7 µM
HCT-116 [17]
  Activity: 40%
HCT-116 [18]
  Activity: 12%
A549 [19]
  Activity: 31.6%
HCT-116 [20]
  Activity: 1%
HT-29
  IC50: 36.1 µM
MCF7
  IC50: 8.88 µM
DU-145 [21]
  IC50: 14.5 µM
LoVo
  IC50: 9.85 µM
HCT-116 [22]
  Activity: 15%
HCT-116 [23]
  IC50: 6.21 µM
HCT-116 [24]
  Activity: 31%
HCT-116 [25]
  Activity: 2%
SK-BR-3
  IC50: 28 µM
HCT-116 [26]
  Activity: 3%
DU-145 [27]
  Activity: 46.1%
HCT-116 [28]
  Activity: Active
AGS [29]
  IC50: 3.05 µM
Caco-2
  IC50: 23.3 µM
HCT-116 [30]
  Activity: 13.2
HCT-116 [31]
  Activity: 85%
HCT-116 [32]
  Activity: Active

## CC(=O)OC[C@H]1O[C@H](OCCCOc2cc(O)c3c(=O)c(-c4ccc(O)cc4)coc3c2)C=C[C@@H]1OC(C)=O
HCT-116 [1]
  IC50: 19.9 µM

## CC(=O)O[C@@H]1C=C[C@H](OCCCCCOc2cc(O)c3c(=O)c(-c4ccc(O)cc4)coc3c2)O[C@H]1C
HCT-116 [6]
  Activity: Dose-dependent effect
HCT-116 [1]
  IC50: 8.08 µM
HCT-116 [30]
  Activity: 3.5

## O=c1c(-c2ccc(O)cc2)coc2cc(OCCCCCO)cc(O)c12
HCT-116 [1]
  IC50: 6.92 µM
HCT-116 [30]
  Activity: 3
HCT-116 [33]
  Activity: inactive

Source: ChEMBL document CHEMBL1641569, “Synthetic conjugates of genistein affecting proliferation and mitosis of cancer cells” (Bioorg Med Chem, 2011)
